# According to ChEMBL document CHEMBL4619723, “New CDK8 inhibitors as potential anti-leukemic agents - Design, synthesis and biological evaluation” (Bioorg Med Chem, 2020):
# Tests used:
# [1] = system: H9c2; assay: cells; settings: Rattus norvegicus, H9c2, 48 h
# [2] = system: MOLM-13; assay: cells; settings: Homo sapiens, MOLM-13, 48 h
# [3] = system: NRK; assay: cells; settings: Rattus norvegicus, 48 h
# [4] = target: Receptor-interacting serine/threonine-protein kinase 1 (Homo sapiens) (UniProt Q13546); assay: Inhibition of biotinylated ligand binding to wild-type human partial length RIPK1 (M1 to K305 residues) expressed in bacterial expression system at 50 nM measured after 1 hr by kinomescan assay relative to control
# In short: (§1)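 Kinases expressed as tags on T7 phage grown in an E. coli BL21-derived host, with lysates cleared by centrifugation and filtration. Streptavidin beads carried biotinylated ligand and were blocked with biotin. Kinase, beads and compound were incubated in binding buffer (20% SeaBlock, 0.17x PBS, 0.05% Tween 20, 6 mM DTT) at room temperature for 1 h. Bound kinase was eluted with free ligand and quantified by qPCR. POC was set between DMSO (100%) and control compound (0%).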
# [5] = target: T1, Cyclin-dependent kinase 8 (Homo sapiens, UniProt P49336); assay: Inhibition of biotinylated ligand binding to wild-type human partial length CDK8 (M1 to T360 residues) expressed in Escherichia coli BL21 at 50 nM measured after 1 hr by kinomescan assay relative to control
# In short: (§2)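 T7 phage-tagged kinase lysates from E. coli BL21 were mixed with streptavidin beads carrying biotinylated ligand and 50 nM compound. Incubated 1 h at room temperature with shaking, washed, then eluted 30 min with 0.5 μM non-biotinylated ligand. Kinase was quantified by qPCR. POC = (test − positive)/(DMSO − positive) ×100, with a control compound as positive.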
# [6] = target: Phosphatidylinositol 5-phosphate 4-kinase type-2 gamma (Homo sapiens) (UniProt Q8TBX8); assay: Inhibition of biotinylated ligand binding to wild-type human partial length PIP5K2C (M1 to A421 residues) expressed in mammalian expression system at 50 nM measured after 1 hr by kinomescan assay relative to control
# In short: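 Competition binding: compound (final 50 nM; 40x DMSO stocks) was incubated with kinase and biotinylated-ligand streptavidin beads in 20% SeaBlock, 0.17x PBS, 0.05% Tween 20 and 6 mM DTT at room temperature for 1 h. After washing, kinase was eluted with 0.5 μM non-biotinylated ligand for 30 min and measured by qPCR. Percent of control was referenced to DMSO (100%) and control compound (0%).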
# [7] = target: Inhibitor of nuclear factor kappa-B kinase subunit epsilon (Homo sapiens) (UniProt Q14164); assay: Inhibition of biotinylated ligand binding to wild-type human full length IKKE (M1 to V716 residues) expressed in bacterial expression system at 50 nM measured after 1 hr by kinomescan assay relative to control
# In short: as §1
# [8] = system: MV4-11; assay: cells; settings: Homo sapiens, MV4-11, 48 h
# [9] = target: Cyclin-dependent kinase 19 (Homo sapiens) (UniProt Q9BWU1); assay: Inhibition of biotinylated ligand binding to wild-type human partial length CDK11 (M1 to N360 residues) expressed in bacterial expression system at 50 nM measured after 1 hr by kinomescan assay relative to control
# In short: as §2
# [10] = system: OCI-AML-3; assay: cells; settings: Homo sapiens, OCI-AML-3, 48 h
# [11] = target: T1, Cyclin-dependent kinase 8; assay: Inhibition of biotinylated ligand binding to wild-type human partial length CDK8 (M1 to T360 residues) expressed in Escherichia coli BL21 measured after 1 hr by kinomescan assay
# [12] = target: 1-phosphatidylinositol 3-phosphate 5-kinase (Homo sapiens) (UniProt Q9Y2I7); assay: Inhibition of biotinylated ligand binding to wild-type human partial length PIKFYVE (F1512 to C2098 residues) expressed in mammalian expression system at 50 nM measured after 1 hr by kinomescan assay relative to control
# [13] = target: cAMP-dependent protein kinase catalytic subunit alpha (Homo sapiens) (UniProt P17612); assay: Inhibition of biotinylated ligand binding to wild-type human partial length PKAC-alpha (G10 to F351 residues) expressed in bacterial expression system at 50 nM measured after 1 hr by kinomescan assay relative to control
# [14] = target: Serine/threonine-protein kinase haspin (Homo sapiens) (UniProt Q8TF76); assay: Inhibition of biotinylated ligand binding to wild-type human partial length HASPIN (I452 to K798 residues) expressed in mammalian expression system at 50 nM measured after 1 hr by kinomescan assay relative to control
# [15] = target: Hormonally up-regulated neu tumor-associated kinase (Homo sapiens) (UniProt P57058); assay: Inhibition of biotinylated ligand binding to wild-type human partial length HUNK (A31 to K354 residues) expressed in bacterial expression system at 50 nM measured after 1 hr by kinomescan assay relative to control
# [16] = target: Serine/threonine-protein kinase pim-2 (Homo sapiens) (UniProt Q9P1W9); assay: Inhibition of biotinylated ligand binding to wild-type human partial length PIM2 (M1 to E291 residues) expressed in bacterial expression system at 50 nM measured after 1 hr by kinomescan assay relative to control
# [17] = target: Protein-tyrosine kinase 2-beta (Homo sapiens) (UniProt Q14289); assay: Inhibition of biotinylated ligand binding to wild-type human full length PYK2 (M1 to E967 residues) expressed in bacterial expression system at 50 nM measured after 1 hr by kinomescan assay relative to control
# [18] = target: cAMP-dependent protein kinase catalytic subunit beta (Homo sapiens) (UniProt P22694); assay: Inhibition of biotinylated ligand binding to wild-type human full length PKAC-beta (M1 to F351 residues) expressed in bacterial expression system at 50 nM measured after 1 hr by kinomescan assay relative to control
# [19] = target: Citron Rho-interacting kinase (Homo sapiens) (UniProt O14578); assay: Inhibition of biotinylated ligand binding to wild-type human partial length CIT (M68 to E432 residues) expressed in bacterial expression system at 50 nM measured after 1 hr by kinomescan assay relative to control
# [20] = target: Serine/threonine-protein kinase MAK (Homo sapiens) (UniProt P20794); assay: Inhibition of biotinylated ligand binding to wild-type human partial length MAK (M1 to P314 residues) expressed in bacterial expression system at 50 nM measured after 1 hr by kinomescan assay relative to control
# Chain of Serine/threonine-protein kinase MAK (Homo sapiens) (P20794 whole entry, the tested form may be a part): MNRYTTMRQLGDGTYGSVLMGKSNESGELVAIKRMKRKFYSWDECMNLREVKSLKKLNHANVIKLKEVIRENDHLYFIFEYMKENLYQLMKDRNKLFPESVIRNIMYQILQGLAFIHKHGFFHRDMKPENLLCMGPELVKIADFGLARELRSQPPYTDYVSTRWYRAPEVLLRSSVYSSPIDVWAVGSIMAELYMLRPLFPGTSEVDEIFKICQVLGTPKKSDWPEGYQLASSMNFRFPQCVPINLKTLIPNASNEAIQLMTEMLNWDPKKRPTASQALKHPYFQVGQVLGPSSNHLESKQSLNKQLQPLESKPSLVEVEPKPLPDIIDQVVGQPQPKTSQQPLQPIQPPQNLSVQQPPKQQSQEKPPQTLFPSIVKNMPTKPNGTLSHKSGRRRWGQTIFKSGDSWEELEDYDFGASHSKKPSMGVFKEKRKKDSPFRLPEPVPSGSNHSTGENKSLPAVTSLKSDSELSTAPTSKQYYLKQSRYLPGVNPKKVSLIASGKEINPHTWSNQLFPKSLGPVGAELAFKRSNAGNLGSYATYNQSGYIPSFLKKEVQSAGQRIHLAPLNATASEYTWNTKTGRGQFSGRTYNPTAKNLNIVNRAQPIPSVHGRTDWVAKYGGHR
# T1 sequence (P49336 whole entry, the tested form may be a part): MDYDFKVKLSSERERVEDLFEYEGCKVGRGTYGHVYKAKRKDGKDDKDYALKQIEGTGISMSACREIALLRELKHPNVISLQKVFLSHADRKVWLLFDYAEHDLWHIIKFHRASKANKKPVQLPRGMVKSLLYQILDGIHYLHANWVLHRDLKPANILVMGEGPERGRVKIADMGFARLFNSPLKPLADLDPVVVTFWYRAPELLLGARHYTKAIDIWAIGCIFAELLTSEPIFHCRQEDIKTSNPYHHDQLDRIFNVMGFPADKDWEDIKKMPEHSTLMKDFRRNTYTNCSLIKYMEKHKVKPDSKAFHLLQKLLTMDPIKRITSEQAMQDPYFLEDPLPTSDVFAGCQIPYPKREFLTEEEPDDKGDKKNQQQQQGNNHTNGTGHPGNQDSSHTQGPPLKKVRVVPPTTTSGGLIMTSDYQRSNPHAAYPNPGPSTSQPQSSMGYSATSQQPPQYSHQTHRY
# Chain of Cyclin-dependent kinase 19 (Homo sapiens) (Q9BWU1 whole entry, the tested form may be a part): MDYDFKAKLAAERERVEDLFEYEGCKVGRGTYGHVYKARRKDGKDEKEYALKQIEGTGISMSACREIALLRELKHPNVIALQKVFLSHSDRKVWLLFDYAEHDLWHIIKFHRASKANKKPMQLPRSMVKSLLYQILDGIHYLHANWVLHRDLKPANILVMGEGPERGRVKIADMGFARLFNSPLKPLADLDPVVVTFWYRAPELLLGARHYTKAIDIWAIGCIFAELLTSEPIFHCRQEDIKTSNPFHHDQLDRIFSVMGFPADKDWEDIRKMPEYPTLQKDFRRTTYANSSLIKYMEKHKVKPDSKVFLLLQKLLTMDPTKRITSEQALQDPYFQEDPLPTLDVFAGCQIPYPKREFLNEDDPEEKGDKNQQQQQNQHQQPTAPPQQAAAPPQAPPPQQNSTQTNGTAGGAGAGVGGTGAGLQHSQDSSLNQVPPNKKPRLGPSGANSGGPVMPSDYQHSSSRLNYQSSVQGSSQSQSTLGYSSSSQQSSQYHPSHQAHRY
# Chain of Citron Rho-interacting kinase (Homo sapiens) (O14578 whole entry, the tested form may be a part): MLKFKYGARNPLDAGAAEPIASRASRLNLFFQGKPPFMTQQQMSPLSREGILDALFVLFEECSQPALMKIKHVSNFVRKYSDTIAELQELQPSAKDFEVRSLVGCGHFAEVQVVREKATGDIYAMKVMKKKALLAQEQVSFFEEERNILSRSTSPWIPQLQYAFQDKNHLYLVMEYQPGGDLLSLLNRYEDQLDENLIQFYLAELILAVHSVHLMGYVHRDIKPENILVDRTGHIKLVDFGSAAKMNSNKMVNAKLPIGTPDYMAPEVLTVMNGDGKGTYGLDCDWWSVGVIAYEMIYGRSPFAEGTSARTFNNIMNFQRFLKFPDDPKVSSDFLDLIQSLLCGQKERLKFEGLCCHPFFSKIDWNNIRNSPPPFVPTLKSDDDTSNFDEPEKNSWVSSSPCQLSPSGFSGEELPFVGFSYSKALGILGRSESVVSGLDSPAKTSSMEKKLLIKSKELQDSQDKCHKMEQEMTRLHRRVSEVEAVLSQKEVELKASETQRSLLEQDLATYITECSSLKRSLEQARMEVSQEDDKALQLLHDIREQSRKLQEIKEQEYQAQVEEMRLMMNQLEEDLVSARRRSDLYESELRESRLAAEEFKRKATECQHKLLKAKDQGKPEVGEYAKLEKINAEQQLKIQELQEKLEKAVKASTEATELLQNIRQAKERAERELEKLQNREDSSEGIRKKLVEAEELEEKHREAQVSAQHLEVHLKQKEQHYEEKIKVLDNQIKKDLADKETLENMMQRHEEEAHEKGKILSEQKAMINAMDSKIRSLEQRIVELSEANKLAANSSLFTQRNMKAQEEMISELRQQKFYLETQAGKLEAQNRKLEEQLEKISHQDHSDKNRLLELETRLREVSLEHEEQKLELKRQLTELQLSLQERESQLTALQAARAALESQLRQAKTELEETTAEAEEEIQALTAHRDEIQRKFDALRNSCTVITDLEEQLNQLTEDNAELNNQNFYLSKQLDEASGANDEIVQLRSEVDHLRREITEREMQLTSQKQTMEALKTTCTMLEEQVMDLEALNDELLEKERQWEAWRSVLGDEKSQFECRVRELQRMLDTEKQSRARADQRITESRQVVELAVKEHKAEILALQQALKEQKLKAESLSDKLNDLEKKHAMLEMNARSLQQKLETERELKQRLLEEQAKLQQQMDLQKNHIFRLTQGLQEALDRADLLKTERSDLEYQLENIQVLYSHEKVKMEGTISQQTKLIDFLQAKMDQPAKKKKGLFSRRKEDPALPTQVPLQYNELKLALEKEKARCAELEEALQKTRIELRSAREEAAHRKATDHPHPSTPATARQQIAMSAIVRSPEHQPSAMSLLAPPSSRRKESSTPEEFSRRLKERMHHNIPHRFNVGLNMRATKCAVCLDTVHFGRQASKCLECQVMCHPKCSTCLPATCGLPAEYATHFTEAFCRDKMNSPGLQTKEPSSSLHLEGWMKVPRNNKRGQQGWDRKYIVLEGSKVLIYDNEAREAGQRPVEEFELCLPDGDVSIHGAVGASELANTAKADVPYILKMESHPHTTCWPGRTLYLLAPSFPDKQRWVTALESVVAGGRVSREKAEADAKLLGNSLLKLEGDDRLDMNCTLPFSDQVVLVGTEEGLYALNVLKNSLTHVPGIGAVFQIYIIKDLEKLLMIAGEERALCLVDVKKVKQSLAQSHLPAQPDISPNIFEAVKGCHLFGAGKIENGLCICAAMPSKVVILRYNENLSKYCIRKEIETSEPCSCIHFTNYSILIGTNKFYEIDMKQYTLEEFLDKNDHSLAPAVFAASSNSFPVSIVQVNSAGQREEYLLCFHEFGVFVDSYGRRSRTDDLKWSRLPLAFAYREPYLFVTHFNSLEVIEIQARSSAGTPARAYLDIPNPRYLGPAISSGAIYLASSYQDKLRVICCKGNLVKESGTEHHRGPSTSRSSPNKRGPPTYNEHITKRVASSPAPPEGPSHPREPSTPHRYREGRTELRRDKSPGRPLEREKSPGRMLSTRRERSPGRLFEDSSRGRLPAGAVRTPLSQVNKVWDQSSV
# Chain of Phosphatidylinositol 5-phosphate 4-kinase type-2 gamma (Homo sapiens) (Q8TBX8 whole entry, the tested form may be a part): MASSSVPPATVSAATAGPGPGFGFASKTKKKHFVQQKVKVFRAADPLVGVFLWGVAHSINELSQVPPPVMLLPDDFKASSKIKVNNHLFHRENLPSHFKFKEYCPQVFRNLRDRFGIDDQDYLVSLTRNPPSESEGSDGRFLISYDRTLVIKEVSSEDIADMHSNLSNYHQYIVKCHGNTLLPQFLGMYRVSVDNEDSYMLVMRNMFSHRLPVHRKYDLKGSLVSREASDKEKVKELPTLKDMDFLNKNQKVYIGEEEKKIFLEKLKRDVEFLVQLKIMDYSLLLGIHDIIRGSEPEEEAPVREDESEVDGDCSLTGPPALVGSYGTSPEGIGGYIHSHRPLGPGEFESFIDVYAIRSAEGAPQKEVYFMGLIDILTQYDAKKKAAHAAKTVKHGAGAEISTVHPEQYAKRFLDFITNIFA
# Chain of Serine/threonine-protein kinase pim-2 (Homo sapiens) (Q9P1W9 whole entry, looked up, the tested form may be a part): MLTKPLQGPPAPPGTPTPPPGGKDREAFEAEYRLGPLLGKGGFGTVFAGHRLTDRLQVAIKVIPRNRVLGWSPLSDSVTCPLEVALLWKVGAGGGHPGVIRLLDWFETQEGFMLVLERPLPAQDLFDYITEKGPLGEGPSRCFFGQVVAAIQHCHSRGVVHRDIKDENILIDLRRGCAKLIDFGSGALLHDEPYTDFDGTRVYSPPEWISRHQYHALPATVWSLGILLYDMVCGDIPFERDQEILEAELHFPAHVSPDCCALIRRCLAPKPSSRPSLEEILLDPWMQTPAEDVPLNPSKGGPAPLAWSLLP
# Chain of Hormonally up-regulated neu tumor-associated kinase (Homo sapiens) (P57058 whole entry, the tested form may be a part): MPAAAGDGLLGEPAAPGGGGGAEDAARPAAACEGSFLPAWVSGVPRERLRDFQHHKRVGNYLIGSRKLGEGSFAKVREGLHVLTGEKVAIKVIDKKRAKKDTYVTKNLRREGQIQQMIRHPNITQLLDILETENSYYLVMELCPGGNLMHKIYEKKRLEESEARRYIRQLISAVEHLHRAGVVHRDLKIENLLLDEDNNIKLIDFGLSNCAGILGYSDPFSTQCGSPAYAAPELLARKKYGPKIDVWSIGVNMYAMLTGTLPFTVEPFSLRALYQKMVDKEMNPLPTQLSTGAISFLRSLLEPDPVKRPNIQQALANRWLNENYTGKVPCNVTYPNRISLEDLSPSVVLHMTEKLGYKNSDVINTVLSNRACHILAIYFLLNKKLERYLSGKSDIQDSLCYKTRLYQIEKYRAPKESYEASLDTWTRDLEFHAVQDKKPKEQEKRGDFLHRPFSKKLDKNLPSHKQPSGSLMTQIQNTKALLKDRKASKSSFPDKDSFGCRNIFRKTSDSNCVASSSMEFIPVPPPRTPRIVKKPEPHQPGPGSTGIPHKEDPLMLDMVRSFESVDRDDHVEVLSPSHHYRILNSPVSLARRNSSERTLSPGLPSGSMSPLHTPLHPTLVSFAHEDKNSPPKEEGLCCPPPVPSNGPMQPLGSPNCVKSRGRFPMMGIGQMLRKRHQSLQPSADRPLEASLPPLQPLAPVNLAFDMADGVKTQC
SMILES,EC50 [1],EC50 [2],EC50 [3],inhibition [4],inhibition [5],inhibition [6],inhibition [7],EC50 [8],inhibition [9],EC50 [10],Kd [11],inhibition [12],inhibition [13],inhibition [14],inhibition [15],inhibition [16],inhibition [17],inhibition [18],inhibition [19],inhibition [20]
CN(C)[C@@H]1CC[C@@]2(C)[C@@H](CC[C@@H]3[C@@H]2CC[C@]2(C)C(c4cncc(Cl)c4)=CC[C@@H]32)C1,12.5 to 25 µM,11.2 µM,20.5 µM,> 80%,> 80%,> 80%,> 80%,8.6 µM,> 80%,7.5 µM,0.013 µM,,,,,,,,,
CN(C)[C@@H]1CC[C@@]2(C)[C@@H](CC[C@@H]3[C@@H]2CC[C@]2(C)C(c4ccc5ccncc5c4)=CC[C@@H]32)C1,12.5 to 25 µM,9 µM,11.4 µM,,> 80%,,,5.5 µM,> 80%,7.6 µM,0.018 µM,> 80%,> 80%,> 80%,> 80%,> 80%,> 80%,> 80%,> 80%,> 80%
CN(C)[C@@H]1CC[C@@]2(C)[C@@H](CC[C@@H]3[C@@H]2CC[C@]2(C)C(c4cccnc4)=CC[C@@H]32)C1,25 to 50 µM,10.2 µM,29.7 µM,,,,,10.1 µM,,10 µM,,,,,,,,,,
CN(C)[C@@H]1CC[C@@]2(C)[C@@H](CC[C@@H]3[C@@H]2CC[C@]2(C)C(c4ccc5cnccc5c4)=CC[C@@H]32)C1,6.5 to 12.5 µM,3.9 µM,7.1 µM,,,,,4.1 µM,,2.7 µM,,,,,,,,,,
